Experimental data as given in ChEMBL document CHEMBL1140080, “Adamantyl-substituted retinoid-derived molecules that interact with the orphan nuclear receptor small heterodimer partner: effects of replacing the 1-adamantyl or hydroxyl group on inhibition of cancer cell growth, induction of cancer cell apoptosis, and inhibition of SRC homology 2 …” (J Med Chem, 2008).

Key:
[1] = Induction of apoptosis in human HL60R cells at 0.1 uM after 24 hrs by acridine orange staining; assay type: functional
Procedure, shortened: (§1)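 KG-1, HL-60R (24 h) or MDA-MB-231 (96 h) cells in 5% FBS medium attached overnight, then were treated with analogue in Me2SO or vehicle (final 0.1% Me2SO). Apoptotic cells were scored by acridine orange staining on at least three replicates. Tested concentrations were 0.1–5.0 μM, plus 25 μM for KG-1.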

[2] = Induction of apoptosis in human HL60R cells at 1.0 uM after 24 hrs by acridine orange staining; assay type: functional; procedure, shortened: as §1
[3] = Growth inhibition of HMVE cells after 72 hrs by alamar blue method; assay type: cell-based; settings: Homo sapiens
[4] = Growth inhibition of HMVE cells at 0.5 uM after 72 hrs by alamar blue method; assay type: cell-based; settings: human; for inhibition at 72 h, 0.5 µM: HMVE cells, read-out: GI
MDA-MB-231 [5] = experiment: Induction of apoptosis in human MDA-MB-231 cells at 2.0 uM after 96 hrs by acridine orange staining; assay type: functional; procedure, shortened: as §1
MDA-MB-231 [6] = experiment: Induction of apoptosis in human MDA-MB-231 cells at 1.0 uM after 96 hrs by acridine orange staining; assay type: functional; procedure, shortened: as §1

| Compound | Activity [1] [%] | Activity [2] [%] | IC50 [3] [nM] | inhibition at 72 h, 0.5 µM [4] [%] | Activity (MDA-MB-231 [5]) [%] | Activity (MDA-MB-231 [6]) [%] | growth inhibition (GI) ([4]; hmve, 72 h, 0.5 µM) [%] |
| --- | --- | --- | --- | --- | --- | --- | --- |
| Cc1cc(C)c(-c2cc(-c3ccc4cc(C(=O)O)ccc4c3C)ccc2O)c(C)c1 | 0 | 0 | > 500 | 17 | – | – | – |
| CC(c1cc(-c2ccc3cc(C(=O)O)ccc3c2)ccc1O)C12CC3CC(CC(C3)C1)C2 (centres undefined) | – | 0 | > 500 | 30 | – | – | – |
| COc1cc(-c2ccc3cc(C(=O)O)ccc3c2C)ccc1O | -4 | 7 | – | – | 7 | 5 | – |
| O=C(O)c1ccc2cc(-c3ccc(O)c(C4C5CC6CC(C5)CC4C6)c3)ccc2c1 (centres undefined) | 0 | 0 | > 500 | 35 | – | – | – |
| O=C(O)c1ccc2cc(-c3ccc(O)c([C@@H]4CCC[C@H]5CCCCC54)c3)ccc2c1 (some centres undefined) | – | 0 | > 500 | 10 | – | – | – |
| O=C(O)/C=C/c1ccc(-c2ccc(O)c(C34CC5CC(CC(C5)C3)C4)c2)cc1 [ADAROTENE] | – | 98 | 100 | 90 | 58 | 53 | – |
| COc1cc(-c2ccc3cc(C(=O)O)ccc3c2)cc(C23CC4CC(CC(C4)C2)C3)c1O | – | – | – | – | – | 0 | – |
| O=C(O)c1ccc2cc(-c3ccc(O)c([C@@H]4CC[C@@H]5CCCC[C@H]5C4)c3)ccc2c1 | – | 0 | > 500 | 0 | – | – | – |
| CCCCC[C@@H]1CC2(c3cc(-c4ccc(/C=C/C(=O)O)cc4)ccc3O)CCC1CC2 | 0 | 0 | – | – | – | – | – |
| COc1ccc(-c2ccc3cc(C(=O)O)ccc3c2)cc1C12CC3CC(CC(C3)C1)C2 | 3 | 95 | – | – | – | – | – |
| COc1ccc(C23CC4CC(CC(C4)C2)C3)cc1-c1ccc2cc(C(=O)O)ccc2c1 | – | 0 | – | – | – | – | – |
| Cc1c(-c2ccc(O)c(-c3ccc4c(c3)C(C)(C)CCC4(C)C)c2)ccc2cc(C(=O)O)ccc12 | 0 | 0 | 600 | 60 | – | – | – |
| CC(C)=CCC/C(C)=C\Cc1cc(-c2ccc3cc(C(=O)O)ccc3c2)ccc1O | – | 0 | – | – | – | – | – |
| O=C(O)c1ccc2cc(-c3ccc(O)c([C@H]4CCC5CCCC[C@H]5C4)c3)ccc2c1 (some centres undefined) | – | 0 | – | – | – | – | – |
| O=C(O)/C=C/c1ccc(-c2ccc(O)c(C3C4CC5CC(C4)CC3C5)c2)cc1 (centres undefined) | 2 | 90 | – | – | 47 | 20 | – |
| O=C(O)c1ccc2c(Cl)c(-c3ccc(O)c(C45CC6CC(CC(C6)C4)C5)c3)ccc2c1 | 62 | 94 | > 500 | 45 | 41 | 21 | – |
| CC1C2(c3cc(-c4ccc(/C=C/C(=O)O)cc4)ccc3O)CCC(C2)C1(C)C (centres undefined) | 2 | 2 | > 500 | – | – | – | 40 |
| COc1cc(-c2ccc3cc(C(=O)O)ccc3c2)ccc1C12CC3CC(CC(C3)C1)C2 | – | 0 | – | – | – | – | – |
| CC1(C)CC(c2cc(-c3ccc4cc(C(=O)O)ccc4c3)ccc2O)CC(C)(C)C1 | 26 | 60 | 500 | 50 | 49 | 10 | – |
| CC(C)(C)c1cc(-c2ccc3cc(C(=O)O)ccc3c2)ccc1O | – | – | > 500 | 10 | – | – | – |
| O=C(O)c1ccc2cc(-c3ccc(O)c(C45CC6CC(CC(C6)C4)C5)c3)ccc2c1 [O-DEMETHYLATED ADAPALENE] | 73 | 98 | – | – | 46 | 26 | – |
| O=C(O)c1ccc2cc(-c3cc(C45CC6CC(CC(C6)C4)C5)ccc3O)ccc2c1 | – | – | – | – | – | 0 | – |
| CC1(C)CCC(C)(C)c2cc(-c3ccc4cc(C(=O)O)ccc4c3)c(CO)cc21 | – | – | – | – | – | 0 | – |
| COc1cc(-c2ccc3cc(C(=O)O)ccc3c2)cc(C23CC4CC(CC(C4)C2)C3)c1 | – | – | – | – | – | 20 | – |
| O=C(O)c1ccc2cc(-c3cc(O)c(O)c(C45CC6CC(CC(C6)C4)C5)c3)ccc2c1 | – | – | – | – | – | 0 | – |
| COCCOCOc1ccc(-c2ccc3cc(C(=O)O)ccc3c2)cc1C12CC3CC(CC(C3)C1)C2 | – | 21 | – | – | – | – | – |
| CC1=C(/C=C/C(C)=C/C=C/C(C)=C/C(=O)O)C(C)(C)CCC1 [TRETINOIN] | 0 | 0 | > 500 | 10 | 0 | 0 | – |
| O=C(O)c1ccc2cc(-c3cc(O)cc(C45CC6CC(CC(C6)C4)C5)c3)ccc2c1 | – | – | – | – | – | 0 | – |
| Cc1c(-c2ccc(O)c(C34CC5CC(CC(C5)C3)C4)c2)ccc2cc(C(=O)O)ccc12 | 29 | 70 | 340 | 65 | 43 | 28 | – |
| CC1(C)CCC(C)(C)c2cc(-c3cc(-c4ccc(/C=C/C(=O)O)cc4)ccc3O)ccc21 | – | 0 | – | – | – | – | – |
